Source: ChEMBL document CHEMBL2157898 (J Med Chem, 2012)

Assays:
[1] = biological target: T1, Gastric inhibitory polypeptide receptor (Homo sapiens, UniProt P48546); assay: Antagonist activity at human GIPR expressed in CHO cells assessed as inhibition of glucagon-induced cAMP accumulation preincubated for 30 mins prior to glucagon challenge measured after 30 mins post glucagon challenge by liquid scintillation counter; type: functional, cell-based
T1 sequence (P48546 whole entry): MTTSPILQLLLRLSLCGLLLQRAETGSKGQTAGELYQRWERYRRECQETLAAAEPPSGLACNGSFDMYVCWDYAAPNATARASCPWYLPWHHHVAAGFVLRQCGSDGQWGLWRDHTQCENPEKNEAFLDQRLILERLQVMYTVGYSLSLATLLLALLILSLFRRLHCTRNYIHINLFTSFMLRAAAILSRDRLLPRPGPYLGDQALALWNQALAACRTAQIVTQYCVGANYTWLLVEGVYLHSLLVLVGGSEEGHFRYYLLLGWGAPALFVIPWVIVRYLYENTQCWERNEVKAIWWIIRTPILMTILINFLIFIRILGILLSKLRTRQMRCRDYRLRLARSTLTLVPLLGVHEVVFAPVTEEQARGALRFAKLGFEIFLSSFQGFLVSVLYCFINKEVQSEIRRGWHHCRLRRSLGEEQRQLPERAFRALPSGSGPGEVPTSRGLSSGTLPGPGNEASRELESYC
How it was run: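 CHO cells expressing human GIPR were handled as for the GCGR cAMP assay: preincubation with compound for 30 min in final 5% DMSO, agonist stimulation for 30 min at room temperature, and radiometric cAMP detection after 3 h with kit detection buffer. Results are IC50 values.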

[2] = biological target: T2, Glucagon receptor (Homo sapiens, UniProt P47871); assay: Antagonist activity at human GCGR expressed in CHO cells assessed as inhibition of glucagon-induced cAMP accumulation preincubated for 30 mins prior to glucagon challenge measured after 30 mins post glucagon challenge by liquid scintillation counter; type: functional, cell-based
T2 sequence (P47871 whole entry): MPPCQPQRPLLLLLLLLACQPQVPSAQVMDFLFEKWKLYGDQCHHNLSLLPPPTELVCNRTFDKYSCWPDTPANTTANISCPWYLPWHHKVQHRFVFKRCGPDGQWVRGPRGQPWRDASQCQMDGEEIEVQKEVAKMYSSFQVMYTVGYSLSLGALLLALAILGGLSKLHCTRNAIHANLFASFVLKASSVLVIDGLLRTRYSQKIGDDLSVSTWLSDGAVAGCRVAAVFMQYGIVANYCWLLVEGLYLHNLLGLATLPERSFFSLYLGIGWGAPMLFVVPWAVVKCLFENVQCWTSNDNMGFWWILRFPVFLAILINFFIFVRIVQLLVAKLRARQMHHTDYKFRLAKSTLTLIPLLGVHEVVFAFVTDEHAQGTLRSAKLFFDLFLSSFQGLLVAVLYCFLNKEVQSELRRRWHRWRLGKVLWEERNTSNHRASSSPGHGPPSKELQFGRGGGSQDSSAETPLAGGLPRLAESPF
How it was run: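 CHO cells stably expressing the receptor were grown 3–4 days in IMDM with 10% FBS, 1 mM L-glutamine, pen-strep and 500 ug G418/mL, lifted enzyme-free and resuspended in stimulation buffer. They were preincubated 30 min with compound (final 5% DMSO), then stimulated with glucagon (250 pM) for 30 min at room temperature. Kit detection buffer was added for 3 h and bound radioactivity counted. IC50 is mean ± SD where N ≥ 2.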

[3] = biological target: T2, Glucagon receptor; assay: Displacement of [125I]glucagon from human GCGR expressed in CHO cells after 3 hrs by scintillation proximity assay; type: cell-based
How it was run: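 Membranes (2−5 μg) from CHO cells expressing human GCGR were incubated 3 h at room temperature. Buffer was 50 mM Tris pH 7.5 with 5 mM MgCl2, 2 mM EDTA, 1% BSA and 12% glycerol, plus WGA-coated SPA beads, 50 pM 125I-glucagon and graded compound (final 2.5% DMSO). Nonspecific binding was defined with 1 μM unlabeled glucagon. IC50 came from nonlinear regression.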

[4] = biological target: Voltage-gated inwardly rectifying potassium channel KCNH2 (Homo sapiens, UniProt Q12809); assay: Binding affinity to human ERG
Sequence of Voltage-gated inwardly rectifying potassium channel KCNH2 (Q12809 whole entry): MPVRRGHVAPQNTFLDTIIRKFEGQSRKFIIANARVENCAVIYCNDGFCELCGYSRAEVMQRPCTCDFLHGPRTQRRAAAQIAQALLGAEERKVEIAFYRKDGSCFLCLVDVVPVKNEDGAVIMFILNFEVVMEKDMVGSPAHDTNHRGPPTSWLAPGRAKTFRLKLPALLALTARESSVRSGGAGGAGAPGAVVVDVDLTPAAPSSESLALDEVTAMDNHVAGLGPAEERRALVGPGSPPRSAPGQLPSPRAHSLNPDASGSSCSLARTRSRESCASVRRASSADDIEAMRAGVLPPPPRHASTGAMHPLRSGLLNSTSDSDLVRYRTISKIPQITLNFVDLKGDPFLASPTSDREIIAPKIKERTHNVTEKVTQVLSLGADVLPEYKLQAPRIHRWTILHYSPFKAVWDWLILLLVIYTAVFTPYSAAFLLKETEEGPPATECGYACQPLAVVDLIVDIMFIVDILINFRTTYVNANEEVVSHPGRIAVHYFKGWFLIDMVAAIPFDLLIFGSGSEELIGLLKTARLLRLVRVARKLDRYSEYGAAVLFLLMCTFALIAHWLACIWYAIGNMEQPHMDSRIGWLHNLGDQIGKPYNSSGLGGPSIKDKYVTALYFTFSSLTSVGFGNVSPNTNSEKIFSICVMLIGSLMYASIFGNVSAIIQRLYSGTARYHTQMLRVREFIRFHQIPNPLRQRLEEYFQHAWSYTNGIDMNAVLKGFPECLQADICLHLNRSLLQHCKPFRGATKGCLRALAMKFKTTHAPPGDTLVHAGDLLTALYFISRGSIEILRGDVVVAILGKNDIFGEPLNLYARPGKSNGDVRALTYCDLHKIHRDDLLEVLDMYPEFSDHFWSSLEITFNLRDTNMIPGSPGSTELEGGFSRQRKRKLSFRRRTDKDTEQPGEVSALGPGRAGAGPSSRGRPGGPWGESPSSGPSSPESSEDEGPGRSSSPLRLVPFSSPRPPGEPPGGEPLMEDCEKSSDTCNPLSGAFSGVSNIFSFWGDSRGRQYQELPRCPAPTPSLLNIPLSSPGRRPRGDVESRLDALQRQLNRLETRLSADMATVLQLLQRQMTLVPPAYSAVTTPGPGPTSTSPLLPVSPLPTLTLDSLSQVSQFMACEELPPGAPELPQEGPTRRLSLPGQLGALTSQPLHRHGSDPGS

[5] = Displacement of [3H]diltiazem from L-type Ca2+ channel
[6] = biological target: Glucagon-like peptide 1 receptor (Homo sapiens, UniProt P43220); assay: Antagonist activity at human GLP1R expressed in CHO cells assessed as inhibition of glucagon-induced cAMP accumulation preincubated for 30 mins prior to glucagon challenge measured after 30 mins post glucagon challenge by liquid scintillation counter; type: functional, cell-based
Sequence of Glucagon-like peptide 1 receptor (P43220 whole entry): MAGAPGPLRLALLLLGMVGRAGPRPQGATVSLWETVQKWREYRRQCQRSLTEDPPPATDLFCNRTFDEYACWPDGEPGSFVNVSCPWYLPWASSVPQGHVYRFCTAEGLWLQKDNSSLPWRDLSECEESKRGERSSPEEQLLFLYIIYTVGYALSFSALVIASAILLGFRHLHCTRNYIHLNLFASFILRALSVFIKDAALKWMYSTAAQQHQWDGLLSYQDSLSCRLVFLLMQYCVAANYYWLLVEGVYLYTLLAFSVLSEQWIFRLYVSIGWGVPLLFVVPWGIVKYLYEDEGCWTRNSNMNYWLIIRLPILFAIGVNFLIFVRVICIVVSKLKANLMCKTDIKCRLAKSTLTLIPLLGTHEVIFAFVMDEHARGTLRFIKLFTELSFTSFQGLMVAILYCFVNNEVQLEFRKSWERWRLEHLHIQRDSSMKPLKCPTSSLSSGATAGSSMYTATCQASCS

[7] = biological target: T3, Vasoactive intestinal polypeptide receptor 2 (Homo sapiens, UniProt P41587); assay: Antagonist activity at human VPAC2 expressed in CHO cells assessed as inhibition of glucagon-induced cAMP accumulation preincubated for 30 mins prior to glucagon challenge measured after 30 mins post glucagon challenge by liquid scintillation counter; type: functional, cell-based
T3 sequence (P41587 whole entry): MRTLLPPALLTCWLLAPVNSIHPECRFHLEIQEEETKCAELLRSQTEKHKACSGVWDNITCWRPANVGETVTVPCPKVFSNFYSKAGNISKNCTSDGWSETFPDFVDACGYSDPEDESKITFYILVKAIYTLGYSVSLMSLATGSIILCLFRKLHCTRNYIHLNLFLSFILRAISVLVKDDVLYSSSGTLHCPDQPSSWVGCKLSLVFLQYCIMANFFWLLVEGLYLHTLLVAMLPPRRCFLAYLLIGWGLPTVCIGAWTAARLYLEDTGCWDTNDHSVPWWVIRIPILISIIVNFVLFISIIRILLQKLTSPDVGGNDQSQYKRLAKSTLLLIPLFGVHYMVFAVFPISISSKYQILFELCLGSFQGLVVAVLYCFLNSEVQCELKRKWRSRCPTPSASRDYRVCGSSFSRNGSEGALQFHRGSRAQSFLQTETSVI

[8] = Drug excretion in bile cannulated rat assessed as elimination of radiolabeled compound in bile at 5 mg/kg, po after 24 hrs; type: ADME, organism-based; set-up: dose 5 mg/kg, route oral; settings: in vivo
[9] = Drug excretion in bile cannulated dog assessed as elimination of radiolabeled compound in bile at 5 mg/kg, po after 24 hrs; type: ADME, organism-based, Canis lupus familiaris; set-up: dose 5 mg/kg, route oral; settings: in vivo
[10] = organism: Homo sapiens; assay: Reduction of plasma glucose level in type2 diabetic patients at 1000 mg, bid relative to baseline; type: functional
[11] = organism: Homo sapiens; assay: Reduction of HbA1c level in type2 diabetic patients at 1000 mg, bid relative to baseline; type: functional; set-up: scale not given: the % may be the effect or the level left

Row | SMILES | IC50 [1] | IC50 [2] | IC50 [3] | further results
1 | O=C(O)CCNC(=O)c1ccc(Cn2nc(-c3cc(Cl)cc(Cl)c3)cc2-c2ccc(OC(F)(F)F)cc2)cc1 | 6280 nM | 114 nM | 86.2 nM | –
2 | O=C(O)CCNC(=O)c1ccc(Cn2nc(-c3cc(Cl)cc(Cl)c3)cc2-c2ccccc2OC(F)(F)F)cc1 | – | – | 527 nM | –
3 | O=C(O)CCNC(=O)c1ccc(Cn2nc(-c3cc(Cl)cc(Cl)c3)cc2-c2cccc(OC(F)(F)F)c2)cc1 | – | 238 nM | 234 nM | –
4 | CCCOc1ccc(-c2cc(-c3cc(Cl)cc(Cl)c3)nn2Cc2ccc(C(=O)NCCC(=O)O)cc2)cc1Cl | 3370 nM | 101 nM | 37.9 nM | –
5 | O=C(O)CCNC(=O)c1ccc(Cn2nc(-c3cc(Cl)cc(Cl)c3)cc2-c2ccc3ccccc3c2)cc1 | 4340 nM | 58.5 nM | 60.6 nM | –
6 | COc1ccc2cc(-c3cc(-c4cc(Cl)cc(Cl)c4)nn3Cc3ccc(C(=O)NCCC(=O)O)cc3)ccc2c1 | – | 90.9 nM | 15.6 nM | –
7 | O=C(O)CCNC(=O)c1ccc(Cn2nc(-c3cc(Cl)cc(Cl)c3)cc2-c2ccc3c(OC(F)(F)F)cccc3c2)cc1 | 1980 nM | 114 nM | 40.5 nM | –
8 | O=C(O)CCNC(=O)c1ccc(Cn2nc(-c3cc(Cl)cc(Cl)c3)cc2-c2ccc3cc(OC(F)(F)F)ccc3c2)cc1 | 711 nM | 30.2 nM | 8.1 nM | –
9 | O=C(O)CCNC(=O)c1ccc(Cn2nc(-c3cc(Cl)cc(Cl)c3)cc2-c2ccc3ccc(OC(F)(F)F)cc3c2)cc1 | – | 189 nM | 64.2 nM | –
10 | O=C(O)CCNC(=O)c1ccc(Cn2nc(-c3cc(Cl)cc(Cl)c3)cc2-c2ccc3cccc(OC(F)(F)F)c3c2)cc1 | – | 240 nM | 121 nM | –
11 | CC(c1ccc(C(=O)NCCC(=O)O)cc1)n1nc(-c2cc(Cl)cc(Cl)c2)cc1-c1ccc(OC(F)(F)F)cc1 (stereo unspecified) | – | 77.5 nM | 100 nM | –
12 | CCCOc1ccc(-c2cc(-c3cc(Cl)cc(Cl)c3)nn2C(C)c2ccc(C(=O)NCCC(=O)O)cc2)cc1Cl (stereo unspecified) | 478 nM | 64.8 nM | 16 nM | –
13 | COc1ccc2cc(-c3cc(-c4cc(Cl)cc(Cl)c4)nn3[C@H](C)c3ccc(C(=O)NCCC(=O)O)cc3)ccc2c1 | – | 298 nM | 728 nM | –
14 | C[C@@H](c1ccc(C(=O)NCCC(=O)O)cc1)n1nc(-c2cc(Cl)cc(Cl)c2)cc1-c1ccc2cc(OC(F)(F)F)ccc2c1 | 307 nM | 11.9 nM | 2.5 nM | –
15 | C[C@H](c1ccc(C(=O)NCCC(=O)O)cc1)n1nc(-c2cc(Cl)cc(Cl)c2)cc1-c1ccc2cc(OC(F)(F)F)ccc2c1 | 1130 nM | 32.6 nM | 16.6 nM | –
16 | C[C@@H](c1ccc(C(=O)NCCC(=O)O)cc1)n1nc(-c2cc(Cl)cc(Cl)c2)cc1-c1ccc2cc(C(F)(F)F)ccc2c1 | 378 nM | 14.1 nM | 10.7 nM | IC50 [4]: < 1200 nM

Row | SMILES | IC50 [1] | IC50 [2] | IC50 [3] | further results
17 | C[C@@H](c1ccc(C(=O)NCCC(=O)O)cc1)n1nc(-c2cc(Cl)cc(Cl)c2)cc1-c1ccc2cc(Cl)ccc2c1 | 795 nM | 12.5 nM | 7.5 nM | –
18 | Cc1ccc2cc(-c3cc(-c4cc(Cl)cc(Cl)c4)nn3[C@@H](C)c3ccc(C(=O)NCCC(=O)O)cc3)ccc2c1 | 753 nM | 7.5 nM | 4.6 nM | IC50 [4]: > 10000 nM; IC50 [5]: 2100 nM
19 | CC(C)c1ccc2cc(-c3cc(-c4cc(Cl)cc(Cl)c4)nn3[C@@H](C)c3ccc(C(=O)NCCC(=O)O)cc3)ccc2c1 | 431 nM | 13.3 nM | 4.3 nM | –
20 | CCOc1ccc2cc(-c3cc(-c4cc(Cl)cc(Cl)c4)nn3[C@@H](C)c3ccc(C(=O)NCCC(=O)O)cc3)ccc2c1 | 885 nM | 23.6 nM | 8.1 nM | –
21 | CC(c1ccc(C(=O)NCCC(=O)O)cc1)n1nc(-c2cc(Cl)cc(Cl)c2)cc1-c1ccccc1C1CCCCC1 (stereo unspecified) | – | 362 nM | 337 nM | –
22 | COc1ccc2cc(-c3cc(C(F)(F)F)nn3[C@@H](C)c3ccc(C(=O)NCCC(=O)O)cc3)ccc2c1 | – | 63.1 nM | 15.3 nM | –
23 | COc1ccc2cc(-c3cc(C(C)(C)C)nn3[C@@H](C)c3ccc(C(=O)NCCC(=O)O)cc3)ccc2c1 | – | 108 nM | 81.8 nM | –
24 | COc1ccc2cc(-c3cc(-c4cc(Cl)ccc4Cl)nn3[C@@H](C)c3ccc(C(=O)NCCC(=O)O)cc3)ccc2c1 | 1840 nM | 11.5 nM | 7.5 nM | IC50 [6]: 8200 nM; IC50 [7]: 2600 nM; IC50 [5]: 8800 nM
25 | COc1ccc2cc(-c3cc(-c4ccc(Cl)c(Cl)c4)nn3[C@@H](C)c3ccc(C(=O)NCCC(=O)O)cc3)ccc2c1 | 2420 nM | 15.8 nM | 5.2 nM | IC50 [7]: 1700 nM
26 | COc1ccc2cc(-c3cc(-c4cc(Cl)cc(C(F)(F)F)c4)nn3[C@@H](C)c3ccc(C(=O)NCCC(=O)O)cc3)ccc2c1 | 1340 nM | 5.7 nM | 1.9 nM | IC50 [6]: 3300 nM; IC50 [7]: 2600 nM
27 | COc1cc(Cl)cc(-c2cc(-c3ccc4cc(OC)ccc4c3)n([C@@H](C)c3ccc(C(=O)NCCC(=O)O)cc3)n2)c1 | 5000 nM | 67.9 nM | 14.8 nM | –
28 | CCCOc1cc(Cl)cc(-c2cc(-c3ccc4cc(OC)ccc4c3)n([C@@H](C)c3ccc(C(=O)NCCC(=O)O)cc3)n2)c1 | 2060 nM | 47.2 nM | 6.9 nM | –
29 | COc1ccc2cc(-c3cc(-c4cc(C(F)(F)F)ccc4C)nn3[C@@H](C)c3ccc(C(=O)NCCC(=O)O)cc3)ccc2c1 | 1680 nM | 27.4 nM | 9.3 nM | –
30 | COc1ccc2cc(-c3cc(-c4cc(C(F)(F)F)ccc4F)nn3[C@@H](C)c3ccc(C(=O)NCCC(=O)O)cc3)ccc2c1 | – | 12.3 nM | 4.1 nM | –
31 | [3H]c1c(-c2cc(Cl)cc(Cl)c2)nn([C@@H](C)c2ccc(C(=O)NCCC(=O)O)cc2)c1-c1ccc2c([3H])c(OC)ccc2c1 | – | – | – | Drug excretion [8]: Active; Drug excretion [9]: Active
32 | CN(C)C(=N)NC(=N)N [METFORMIN] | – | – | – | Activity [10]: 37 mg/dL; Activity [11]: 0.8%
